Read-outs that look alike come from different tables or passages of the source.
Legend:
FLT3-TKD mutations = details: cited from earlier work
FLT3 = biological target: T1, FLT3 (Homo sapiens, UniProt P36888); experiment: Plasma inhibitory activity; assay type: cell-based
T1 sequence (P36888 27-993): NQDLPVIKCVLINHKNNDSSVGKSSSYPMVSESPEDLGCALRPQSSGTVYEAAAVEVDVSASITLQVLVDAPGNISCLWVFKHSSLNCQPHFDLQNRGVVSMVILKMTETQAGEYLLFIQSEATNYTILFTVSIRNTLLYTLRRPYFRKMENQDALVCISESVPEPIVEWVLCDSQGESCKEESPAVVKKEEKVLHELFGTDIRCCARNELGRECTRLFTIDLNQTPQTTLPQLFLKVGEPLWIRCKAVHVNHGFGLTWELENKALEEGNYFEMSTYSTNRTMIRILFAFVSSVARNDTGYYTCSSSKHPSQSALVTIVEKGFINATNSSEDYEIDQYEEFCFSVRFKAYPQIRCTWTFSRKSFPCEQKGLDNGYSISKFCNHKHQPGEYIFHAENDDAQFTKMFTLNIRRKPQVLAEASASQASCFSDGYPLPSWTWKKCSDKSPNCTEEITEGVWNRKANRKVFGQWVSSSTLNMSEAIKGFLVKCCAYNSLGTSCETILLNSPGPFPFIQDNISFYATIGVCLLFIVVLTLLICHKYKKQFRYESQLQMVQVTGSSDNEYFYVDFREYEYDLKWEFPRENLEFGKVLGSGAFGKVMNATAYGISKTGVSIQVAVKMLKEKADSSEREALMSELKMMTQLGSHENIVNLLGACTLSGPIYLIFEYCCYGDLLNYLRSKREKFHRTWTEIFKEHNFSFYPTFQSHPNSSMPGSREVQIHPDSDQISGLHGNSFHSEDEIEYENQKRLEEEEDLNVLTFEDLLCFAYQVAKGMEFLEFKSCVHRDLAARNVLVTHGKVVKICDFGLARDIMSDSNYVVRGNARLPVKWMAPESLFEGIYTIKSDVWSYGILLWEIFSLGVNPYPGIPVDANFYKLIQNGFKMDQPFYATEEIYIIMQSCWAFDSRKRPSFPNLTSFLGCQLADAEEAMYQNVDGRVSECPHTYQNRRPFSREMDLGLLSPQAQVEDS
How it was run: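 Ex vivo surrogate for in vivo FLT3 inhibition. Participant plasma was prepared from lithium-heparin whole blood collected at cycle 1 time points, including pre-dose troughs on days 8 and 15. It was tested on FLT3-ITD Molm14 cells, and P-FLT3 was expressed as a percentage of baseline. Drug concentration in the same samples was measured by mass spectrometry and paired with PIA values across QD and BID cohorts.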

[1] = Pharmacokinetic analysis of plasma FF-10101 concentration in trial participants; assay type: in vivo, human
[2] = assay type: in vivo, human; details: for Aspartate aminotransferase elevation, related TEAE / Creatine kinase increase, related TEAE / Diarrhea, related TEAE / Nausea, related TEAE: 54 participants
[3] = system: relapsed and/or refractory AML; experiment: Phase 1 dose escalation: response in patients with R/R AML; assay type: in vivo, human
AML = details: cited from earlier work
[4] = 40 response-evaluable participants
[5] = participants with history of FLT3-mutated AML at FLT3-inhibitory doses (150 mg QD, 225 mg QD, 50 mg BID, 75 mg BID)

## CNC(=O)c1cc(Oc2ccc(NC(=O)Nc3ccc(Cl)c(C(F)(F)F)c3)cc2)ccn1 [Sorafenib]
FLT3-TKD mutations
  activity against FLT3-TKD mutations: inactive

## CCCNc1nc(Nc2ccc(C#N)cc2)ncc1C#CCCCNC(=O)[C@H](C)N(C)C(=O)/C=C/CN(C)C [FF-10101]
FLT3; PIA, escalating doses
  dose levels at which inhibition of P-FLT3 was most effective: 150 mg daily, 225 mg daily, 50 mg BID, and 75 mg BID
FLT3; cycle 1 plasma samples
  plasma concentration of FF-10101 associated with more complete inhibition (PIA): > 100 ng/mL
FLT3; maximal trough suppression eg <5% of baseline
  FF-10101 concentration achieving maximal trough suppression of P-FLT3 activity: > 200 ng/mL
[1]; after oral dosing
  effect of food on absorption: unaffected by food
[1]; human, plasma, po
  half-life: ~10 h
[2]; 50 mg BID cohort, grade 3 maculopapular rash
  participants with DLT: 1 of 7
[2]; 100 mg BID cohort, 5 participants
  participants with DLTs: 2 participants
[2]; 53 of 54 participants, all cohorts
  participants reporting at least 1 treatment emergent AE (TEAE): 98.1%
[2]; <100 mg/dose
  participants reporting diarrhea: 21.2%
[2]; All grades
  Aspartate aminotransferase elevation, related TEAE: 14 (25.9) participants (%)
  Creatine kinase increase, related TEAE: 16 (29.6) participants (%)
  Diarrhea, related TEAE: 15 (27.8) participants (%)
  Nausea, related TEAE: 19 (35.2) participants (%)
[2]; Grade 1-2
  Aspartate aminotransferase elevation, related TEAE: 10 (18.5) participants (%)
  Creatine kinase increase, related TEAE: 11 (20.4) participants (%)
  Diarrhea, related TEAE: 13 (24.1) participants (%)
  Nausea, related TEAE: 19 (35.2) participants (%)
[2]; Grade ≥3
  Aspartate aminotransferase elevation, related TEAE: 4 (7.4) participants (%)
  Creatine kinase increase, related TEAE: 5 (9.3) participants (%)
  Diarrhea, related TEAE: 2 (3.7) participants (%)
  Nausea, related TEAE: 0 (0) participants (%)
[2]; all cohorts
  participants with grade 3 diarrhea: 4 participants
[2]; oral
  recommended phase 2 dose (RP2D): 75 mg BID
[2]; oral, 28-day cycles
  maximum tolerated dose (MTD): 75 mg BID
[2]; ≥100 mg/dose (100 mg QD, 150 mg QD, 225 mg QD, 100 mg BID)
  participants reporting grade 1-3 diarrhea: 76.2%
[3]; [4]
  number of CR: 1
  number of CRh: 1
  number of CRp: 2
  number of PR: 1
  overall response rate (CR + CRh + CRp + PR): 12.5%
[3]; [5]
  number of CR: 1
  number of CRp: 2
  number of PR: 1

## CO[C@@H]1[C@H](N(C)C(=O)c2ccccc2)C[C@H]2O[C@]1(C)n1c3ccccc3c3c4c(c5c6ccccc6n2c5c31)C(=O)NC4 [Midostaurin]
AML
  single-agent activity: no single-agent activity

— PMC11131057 (Blood Advances, 2024)
